Screening results: PubChem, several laboratories
In the library only some 5.5% were active in any assay of this set; here they are far more common.
Yeast lifespan up: compounds extending yeast replicative lifespan, primary screen, S. cerevisiae, OD615; AID 775, 2007; S. cerevisiae growth with nicotinamide; deaD strain in restrictive glucose medium; 130,000 tested, 0.68% active; inhibition of the nicotinamide effect, % at 10 µM;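 active means inhibition above a set limit, placed 3 SD over the median of all compounds, cut at about 26% in these data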;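 further: 0% = nicotinamide-treated wells and 100% = cells grown without nicotinamide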
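Test system: DeaD-strain S. cerevisiae / Buffer or medium: restrictive glucose medium / Also added: nicotinamide 1.5 mM / Doses: one concentration, 10 µM, DMSO 0.25% / Schedule: 48 h at 30 °C / Signal: OD615 measurement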
RAM network inh: inhibitors of the yeast RAM network, primary screen, dse1pr::URA3 reporter, 5-FOA selection. S. cerevisiae dse1pr::URA3 reporter, 5-FOA growth OD615, 2 d; analog-sensitive cbk1-as2 kinase mutant strain. inhibition, % at 50 µM. 190,000 tested, 1.8% active;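 active means inhibition above a set limit, 3 SD over mean compound inhibition, cut at about 8.4% in these data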;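 further: 0% = DMSO-only wells with no growth and 100% = 10 µM 1-NA-PP1 full growth; inhibition rescues growth on 5-FOA so higher OD means more RAM inhibition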
WT yeast gro inh: growth inhibition of WT strain, primary screen, mitochondrial fusion inhibitor project, WT and mutant strains, chemical genetic | mitochondrial fusion phenotypic screen | inhibition, % at 10 µM | 190,000 tested, 2.1% active; in the data active means inhibition above about 58%; tested in S. cerevisiae
Yeast growth inh: growth inhibitors of yeast BB579 in restrictive medium, primary screen, yeast lifespan-shortening project, S. cerevisiae; inhibition, % at 10 µM; OD615, 48 h; 140,000 tested, 0.51% active; AID 804, 2007;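 active means inhibition above a set limit, 3 SD over the mean compound inhibition, cut at about 44% in these data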
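System: Saccharomyces cerevisiae DeaD strain BB579, replicative lifespan model yeast | Buffer or medium: Restrictive glucose-based CSMM-D medium | Times: 4 h preincubation and 48 h exposure at 30 °C | Detection: OD615 turbidity measurement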
Cl transport mod: KCC2 cotransporter modulators, thallium flux, primary screen, cell-based, HEK293 KCC2, FluoZin-2 fluorescence, MLSMR; B-score of Tl+ flux slope (higher = more flux/activation; lower = inhibition) at 10 µM; 190,000 tested, 2.2% active; KCC2 cells, thallium flux FluoZin-2 fluorescence; AID 1456, 2008; Solute carrier family 12 member 5 (Homo sapiens), Q9H2X9;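 active means thallium flux slope and its plate-corrected score both differing from the plate sample mean at a set confidence after two filtering rounds, in either direction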;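 further: slope of fluorescence scaled to starting intensity during 10 to 20 s after thallium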
Target sequence (Q9H2X9 whole entry, looked up): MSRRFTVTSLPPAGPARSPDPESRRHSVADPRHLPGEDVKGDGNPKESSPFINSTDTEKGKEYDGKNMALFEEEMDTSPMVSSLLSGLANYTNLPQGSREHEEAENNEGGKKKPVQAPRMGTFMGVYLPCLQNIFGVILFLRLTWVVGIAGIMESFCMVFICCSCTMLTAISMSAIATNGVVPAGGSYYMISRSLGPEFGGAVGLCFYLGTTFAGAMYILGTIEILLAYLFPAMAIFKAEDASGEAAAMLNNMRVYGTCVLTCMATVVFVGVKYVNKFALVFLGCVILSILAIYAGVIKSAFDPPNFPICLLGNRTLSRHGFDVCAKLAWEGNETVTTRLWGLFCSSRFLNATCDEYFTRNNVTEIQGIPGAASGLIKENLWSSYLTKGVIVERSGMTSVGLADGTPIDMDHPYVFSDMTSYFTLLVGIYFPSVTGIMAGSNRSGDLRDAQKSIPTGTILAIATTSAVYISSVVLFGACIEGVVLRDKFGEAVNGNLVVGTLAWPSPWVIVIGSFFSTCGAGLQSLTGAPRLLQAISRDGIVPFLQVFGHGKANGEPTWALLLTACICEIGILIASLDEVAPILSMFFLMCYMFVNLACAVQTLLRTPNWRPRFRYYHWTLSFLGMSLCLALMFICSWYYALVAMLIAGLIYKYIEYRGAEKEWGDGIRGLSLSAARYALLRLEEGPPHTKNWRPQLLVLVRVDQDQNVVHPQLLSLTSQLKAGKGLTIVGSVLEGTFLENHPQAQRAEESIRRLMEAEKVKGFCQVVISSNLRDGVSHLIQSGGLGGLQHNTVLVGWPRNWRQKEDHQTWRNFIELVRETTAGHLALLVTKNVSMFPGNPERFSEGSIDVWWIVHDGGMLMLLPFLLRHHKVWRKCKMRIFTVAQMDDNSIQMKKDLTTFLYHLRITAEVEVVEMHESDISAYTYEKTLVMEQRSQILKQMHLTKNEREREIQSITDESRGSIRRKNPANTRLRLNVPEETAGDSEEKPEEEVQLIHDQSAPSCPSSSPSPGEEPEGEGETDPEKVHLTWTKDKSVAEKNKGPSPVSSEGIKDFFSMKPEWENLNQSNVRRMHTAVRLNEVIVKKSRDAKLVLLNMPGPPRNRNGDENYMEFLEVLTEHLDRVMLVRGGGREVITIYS
Active calls of the source: *; . = no result shown.

SMILES	Yeast lifespan up	RAM network inh	WT yeast gro inh	Yeast growth inh	Cl transport mod
CCN(CC)S(=O)(=O)c1cccc(C(=O)Nc2cc(C)cc(C)c2)c1	-1.1	8.5*	0.4	-36.2	-0.566
CC(C)(C)OC(=O)N[C@@H](Cc1ccccc1)[C@H](O)c1ccco1	.	.	.	.	0.00952
Cc1cccc(-n2c(-c3csc(C(C)C)c3)n[nH]c2=S)c1	-13.2	2.2	-11.7	1.3	7.58*
CCC[C@@H]1C[C@@]1(CCC)[C@@H](NP(=O)(c1ccccc1)c1ccccc1)c1ccc(C(=O)OC)cc1	8.7	5.8	68.0*	-51.0	-1.25
CC(=O)Nc1ccc(S(=O)(=O)N(C)c2ccc(OCC(=O)OCC(=O)NCc3ccco3)cc2)cc1	.	.	.	.	0.0194
CC(c1cccs1)N(Cc1ccco1)C(=S)Nc1ccc(F)c(Cl)c1 (configuration not stated)	.	3.8	78.5*	.	-0.194
CCOC(=O)c1cnc(SC)nc1N	-14.1	0.0	7.4	-73.0	-0.276
O=C(/C=C/NNC(=O)c1cccc(Br)c1)c1cccc(Br)c1	27.5*	2.0	-0.5	-108.8	.
N=c1c2c(n(Cc3ccc(F)cc3)c3c1CCC3)CCC2	-0.1	0.7	65.6*	-6.8	.
O=C(c1ccc(F)cc1)c1c[nH]c(C(=O)NCCCN2CCOCC2)c1	-2.6	1.3	4.0	-24.8	-0.457
CCCCOc1ccc(Nc2cc(Cl)ccc2C(=O)O)cn1	.	.	.	.	13.1*
COCCNS(=O)(=O)c1ccc(-c2ccc(S(=O)(=O)NCCOC)cc2)cc1	-13.6	3.9	-16.6	-25.2	-0.0174
COCCN1Cc2cccc(C(=O)NC3CCCCCC3)c2C1=O	4.8	0.4	70.8*	-22.1	0.092
COc1ccccc1N1CCN(C(=O)Cc2c(C(=O)O)[nH]c3ccc(Cl)cc23)CC1	.	1.6	10.6	.	0.0581
Cc1ccc(N(CC(O)Cn2c3ccccc3c3ccccc32)S(C)(=O)=O)c(C)c1 (configuration not stated)	-5.7	5.6	66.7*	-11.1	0.461
Cc1ccc(C(=O)CC(=O)c2cccc(F)c2)c(O)c1	-6.0	7.8	69.3*	-34.4	21.8*
CC(=O)Nc1ccc(NC(=O)c2ccc(NS(=O)(=O)c3cc(C(C)(C)C)cc(C)c3C)cc2)cc1	2.7	10.3*	6.7	-41.6	1.16
Cc1cc(Cl)ccc1OCC(=O)NCCCCc1ccccc1	-6.6	4.3	62.9*	-10.4	0.103
CCOC(=O)COc1c(Br)cc(/C=C2\SC(=O)N(CC(=O)N3CCCC3)C2=O)cc1OC	-11.0	10.7*	-7.1	-51.9	-0.00447
COc1ccc(NC(=S)N2CCN(C(c3ccccc3)c3ccccc3)CC2)cc1OC	-8.0	1.1	55.9	-17.9	-2.14
CCOC(=O)C1CCN(S(=O)(=O)c2ccc(OC)c(Cl)c2)CC1	.	2.7	22.1	.	0
CC(C)NC(=S)N/N=C/c1cccs1	-21.3	-0.1	-0.3	-19.0	0.808
COc1ccc(NC(=O)C(NC(=O)c2ccc(=O)[nH]c2)c2ccccc2)cc1 (configuration not stated)	-3.4	1.8	-1.2	4.1	-0.208
Cn1nnnc1SCc1nnc(-c2ccccc2Br)o1	-8.2	1.9	2.5	-41.7	-0.0033
COC(=O)C1=C(CSc2nc3ccccc3o2)NC(=O)NC1c1cc(C)ccc1C (configuration not stated)	0.0	3.7	75.4*	-48.5	0
SMILES	Yeast lifespan up	RAM network inh	WT yeast gro inh	Yeast growth inh	Cl transport mod
CCOC(=O)C1=C(c2ccccc2)N=C2SCC(=O)N2C1c1ccc2c(c1)OCO2 (configuration not stated)	-9.9	4.8	60.0*	-56.8	-1.1
COc1ccc([N+](=O)[O-])cc1NC(=O)C(C)Sc1ccc(C)cc1 (configuration not stated)	-6.3	9.2*	4.4	0.8	0.000817
COc1ccc(OC)c(C2C(C(=O)O)c3ccccc3C(=O)N2C)c1 (configuration not stated)	-8.1	1.3	22.6	-21.9	.
COc1cc(C(=O)O)nc2ccc([N+](=O)[O-])cc12	.	1.4	-3.6	.	0.265
O=c1c2cnn(-c3ccccc3)c2nc(-c2cccs2)n1-c1ccc(Br)cc1	-5.1	2.5	-6.0	-31.0	-0.352
COC(C/C=C\[C@@H](O)COCc1ccccc1)OC	.	.	.	.	0.404
C/C(=N\Nc1nc2ccccc2s1)c1ccc(Br)s1	.	2.0	94.3*	.	2
O=C1NC2(CCCC2)C(=O)N1CCS(=O)(=O)Oc1ccccc1	.	1.2	6.4	.	0.765
